{"source": "paper PMC4527612", "about": "(Journal of inorganic biochemistry, 2014)", "key": {"[1]": {"tested_on": "KCL-22 (chronic myeloid leukemia in blast crisis)", "conditions": "read-out: IC50 (μM) ± S.E.M. KCL-22, dark; cited from earlier work"}, "[2]": {"tested_on": "HeLa (cervix carcinoma)", "assay": "Dark cytotoxicity, Trypan blue exclusion test", "assay_type": "cell-based, human", "conditions": "read-out: IC50 (μM) ± S.E.M. HeLa, 48 h incubation", "summary_of_the_method": "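HeLa cells were grown in DMEM with 10% FBS, 2 mM L-glutamine and penicillin/streptomycin at 37 °C. They were seeded at 0.5 × 10^6/mL in glass vials, given 24 h, then exposed for 48 h in the dark to test compound in distilled water at various concentrations. Cells were trypsinised, stained 5–15 min with 0.4% Trypan blue and counted by hemocytometer. […] IC50 was derived from at least three experiments, mean ± S.E.M.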"}, "[3]": {"tested_on": "KCL-22 (chronic myeloid leukemia in blast crisis)", "assay": "Dark cytotoxicity, Trypan blue exclusion test", "assay_type": "cell-based, human"}, "[4]": {"tested_on": "human normal leukocytes (HNL)", "assay": "Cytotoxicity on normal cells, trypan blue exclusion assay", "assay_type": "cell-based"}, "[5]": {"tested_on": "HeLa, HEP-3B, LN-308, MCF-7 and KCL-22 human cancer cell lines", "assay": "Dose-dependent cytotoxicity curves in five cancer cell lines", "assay_type": "cell-based", "conditions": "Fig. 3"}, "[6]": {"assay": "Lipophilicity by thin-layer chromatographic retention factor Rf", "assay_type": "physicochemical", "conditions": "silica, 1:1:8 KNO3-saturated H2O:H2O:CH3CN"}, "[7]": {"tested_on": "KCL-22 cell line", "assay": "Flow cytometric cell cycle analysis", "assay_type": "cell-based, human", "summary_of_the_method": "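KCL-22 cells were exposed 24 h after seeding to three concentrations of test compound for 48 h. About 10^6 cells were fixed by dropwise addition of cold 70% ethanol on vortex, held overnight at 4 °C, and stored at −20 °C for up to a week. Cells were then washed twice in PBS and stained 30 min with 0.1 mg/mL RNase and 0.05 mg/mL propidium iodide. DNA content was read by flow cytometry, with doublets excluded by FSC/SSC. Phases were fitted with the Dean–Jett–Fox model.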"}, "[8]": {"tested_on": "HeLa cell line", "assay": "Cytokinesis block micronucleus"}, "[9]": {"tested_on": "KCL-22 cell line", "assay": "Comet assay", "assay_type": "cell-based, human", "conditions": "for % DNA in tail, Mean ± S.E.M. / % DNA in tail, Median / L/H, Mean ± S.E.M. / L/H, Median / OTM, Mean ± S.E.M. / OTM, Median: KCL-22", "summary_of_the_method": "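KCL-22 cells were treated 24 h after seeding for 2 h at three concentrations of test compound, with untreated cells as control. Cells were embedded in 0.5% low-melting agarose on slides precoated with 1% agarose and lysed 1 h at 4 °C (2.5 M NaCl, 100 mM EDTA, 10 mM Tris, 1% Triton X-100, pH 10). DNA was unwound 40 min (300 mM NaOH, 1 mM EDTA, pH >13), then electrophoresed at 4 °C for 25 min at 25 V, 300 mA. Slides were neutralised with 0.4 M Tris pH 7.5, stained with 20 μg/mL ethidium bromide, and ≥150 cells scored (50 per triplicate slide). Analysis was by Mann–Whitney test.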"}, "[10]": {"tested_on": "KCL-22 cells", "assay": "Dark toxicity of photosensitizers, vital dye exclusion test", "assay_type": "cell-based, human", "conditions": "for IC50: read-out: IC50 (μM) ± S.E.M. Under dark", "summary_of_the_method": "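KCL-22 cells were grown in RPMI-1640 with 10% FBS, 2 mM L-glutamine and penicillin/streptomycin at 37 °C, then seeded in glass vials for 24 h. Free-base porphyrin in distilled water was added at various concentrations, and cells were kept in the dark without illumination for 48 h. Viable cells were counted by vital dye exclusion, with viability as % of intact control. IC50 came from dose–response curves, mean ± S.E.M. of at least three experiments.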"}, "[11]": {"tested_on": "KCL-22 cells", "assay": "Photo-induced cytotoxicity, vital dye exclusion test", "assay_type": "cell-based, human", "summary_of_the_method": "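After 24 h in glass vials, KCL-22 cells were preincubated 30 min with free-base porphyrin (distilled water) at various concentrations. They were then irradiated 25 min with a tungsten lamp (30 mW/cm2, 28,000 lx) through a 600–900 nm glass filter and incubated a further 48 h. Viable cells were counted by vital dye exclusion. Controls were dark-kept treated cultures and illuminated untreated cultures; Chlorin e6 was the positive control. IC50 came from dose–response curves, mean ± S.E.M.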"}, "[12]": {"tested_on": "KCL-22 cells", "conditions": "read-out: IC50 (μM) ± S.E.M. Photo-induced; KCL-22, illumination; cited from earlier work"}, "[13]": {"tested_on": "KCL-22 cells", "conditions": "read-out: IC50 (μM) ± S.E.M. Under dark; KCL-22, dark; cited from earlier work"}}, "note": "Where two headings read alike, the source gives them in different places. Marks after values point to notes of the source that are not given here."}
{"compound": "5,10,15,20-tetra(4′-N-allylpyridyl)porphinato Ag(II) tetranitrate [AgTAll4PyP]", "values": [{"measurement": "IC50", "setting": "[1]", "value": "2.5 ± 1.1", "unit": "µM"}, {"measurement": "IC50", "setting": "[2]", "value": "26 ± 2.4", "unit": "µM"}]}
{"compound": "C=CC[n+]1ccc(-c2c3nc(c(-c4cc[n+](CC=C)cc4)c4ccc([n-]4)c(-c4ccc(OCCCCCCCCCCCCCCCC)c(OC)c4)c4nc(c(-c5cc[n+](CC=C)cc5)c5ccc2[n-]5)C=C4)C=C3)cc1.O=[N+]([O-])[O-].O=[N+]([O-])[O-].O=[N+]([O-])[O-].[Ag+2]", "note": "[AgTriAll4PyMVanC16P, 5-Mono(3′-methoxy-4′-hexadecyloxyphenyl)-10,15,20-tri(4′-N-allylpyridyl) porphinato Ag(II) trinitrate]", "values": [{"measurement": "fold enhancement of cytotoxicity on metallation of H2TriAll4PyMVanC16P", "setting": "[3]; KCL-22, dark", "value": 5, "unit": "fold"}, {"measurement": "toxicity on normal cells (HNL) as compared to cisplatin", "setting": "[4]; HNL, trypan blue exclusion", "value": "significantly less toxic"}, {"measurement": "toxicity towards cancer (KCL-22) versus normal (HNL) cells", "setting": "[4]; although not significant", "value": "higher towards cancer versus normal cells"}, {"measurement": "concentration at which toxicity starts", "setting": "[5]", "value": "~ 1 μM"}, {"measurement": "lipophilicity, TLC retention factor Rf, compared to tetracationic analog", "setting": "[6]", "value": "gained significantly in lipophilicity"}, {"measurement": "number of cells in G2 phase", "setting": "[7]; KCL-22, 48 h", "value": "not changed"}, {"measurement": "S-phase cell number", "setting": "[7]; KCL-22, IC50/2, IC50, IC60, 48 h", "value": "significantly increased"}, {"measurement": "cells in G1 phase", "setting": "[7]; KCL-22, IC50 or IC60 concentration, 48 h", "value": "statistically significant reduction"}, {"measurement": "MN (micronucleus) formation in binucleate cells", "setting": "[8]; all concentrations applied, from IC50/5 to IC60, HeLa", "value": "did not induce MN formation"}, {"measurement": "CBPI (cytokinesis block proliferation index)", "setting": "[8]; concentration IC50, HeLa", "value": "1.33 ± 0.002"}, {"measurement": "CBPI, % of negative control", "setting": "[8]; concentration IC50, HeLa", "value": 91, "unit": "%"}, {"measurement": "CBPI, % of negative control", "setting": "[8]; concentration IC50/2, HeLa", "value": 94, "unit": "%"}, {"measurement": "CBPI (cytokinesis block proliferation index)", "setting": "[8]; concentration IC50/2, HeLa, listed as Ag porphyrin", "value": "1.37 ± 0.004"}, {"measurement": "CBPI (cytokinesis block proliferation index)", "setting": "[8]; concentration IC50/2, HeLa, listed as Amphiphilic Ag porphyrin", "value": "no effect"}, {"measurement": "CBPI, % of negative control", "setting": "[8]; concentration IC50/5, HeLa", "value": 97, "unit": "%"}, {"measurement": "CBPI (cytokinesis block proliferation index)", "setting": "[8]; concentration IC50/5, HeLa, listed as Ag porphyrin", "value": "1.42 ± 0.034"}, {"measurement": "CBPI (cytokinesis block proliferation index)", "setting": "[8]; concentration IC50/5, HeLa, listed as Amphiphilic Ag porphyrin", "value": "no effect"}, {"measurement": "CBPI (cytokinesis block proliferation index)", "setting": "[8]; concentration IC60, HeLa", "value": "1.20 ± 0.002"}, {"measurement": "CBPI, % of negative control", "setting": "[8]; concentration IC60, HeLa", "value": 82, "unit": "%"}, {"measurement": "% DNA in tail, Mean ± S.E.M.", "setting": "[9]; concentration IC50, 2 h", "value": "9.36 ± 0.68", "unit": "%"}, {"measurement": "% DNA in tail, Median", "setting": "[9]; concentration IC50, 2 h", "value": "7.14 ^* %"}, {"measurement": "L/H, Mean ± S.E.M.", "setting": "[9]; concentration IC50, 2 h", "value": "1.34 ± 0.01"}, {"measurement": "L/H, Median", "setting": "[9]; concentration IC50, 2 h", "value": "1.32 ^*"}, {"measurement": "OTM, Mean ± S.E.M.", "setting": "[9]; concentration IC50, 2 h", "value": "5.63 ± 0.42"}, {"measurement": "OTM, Median", "setting": "[9]; concentration IC50, 2 h", "value": "4.12 ^*"}, {"measurement": "% DNA in tail, Mean ± S.E.M.", "setting": "[9]; concentration IC50/5, 2 h", "value": "3.10 ± 0.20", "unit": "%"}, {"measurement": "% DNA in tail, Median", "setting": "[9]; concentration IC50/5, 2 h", "value": "3.11 ^* %"}, {"measurement": "L/H, Mean ± S.E.M.", "setting": "[9]; concentration IC50/5, 2 h", "value": "1.12 ± 0.01"}, {"measurement": "L/H, Median", "setting": "[9]; concentration IC50/5, 2 h", "value": "1.12 ^*"}, {"measurement": "OTM, Mean ± S.E.M.", "setting": "[9]; concentration IC50/5, 2 h", "value": "1.42 ± 0.08"}, {"measurement": "OTM, Median", "setting": "[9]; concentration IC50/5, 2 h", "value": "1.14 ^*"}, {"measurement": "% DNA in tail, Mean ± S.E.M.", "setting": "[9]; concentration IC50/20, 2 h", "value": "1.74 ± 0.14", "unit": "%"}, {"measurement": "% DNA in tail, Median", "setting": "[9]; concentration IC50/20, 2 h", "value": 1.74, "unit": "%"}, {"measurement": "L/H, Mean ± S.E.M.", "setting": "[9]; concentration IC50/20, 2 h", "value": "1.08 ± 0.00"}, {"measurement": "L/H, Median", "setting": "[9]; concentration IC50/20, 2 h", "value": 1.07}, {"measurement": "OTM, Mean ± S.E.M.", "setting": "[9]; concentration IC50/20, 2 h", "value": "0.93 ± 0.06"}, {"measurement": "OTM, Median", "setting": "[9]; concentration IC50/20, 2 h", "value": 0.58}, {"measurement": "DNA damage (Comet assay)", "setting": "[9]; concentrations IC50/5 and IC50, KCL-22, 2 h after application", "value": "induce the breakage of DNA molecule"}, {"measurement": "DNA damage (Comet assay)", "setting": "[9]; low (IC50/20) concentration, KCL-22, 2 h", "value": "no effect"}]}
{"compound": "C=Cc1c(C)c2cc3nc(c(CC(=O)O)c4[nH]c(cc5nc(cc1[nH]2)C(C)=C5CC)c(C)c4C(=O)O)[C@@H](CCC(=O)O)[C@@H]3C", "note": "[Chlorin e6, reference compound]", "values": [{"measurement": "IC50", "setting": "[10]; Homo sapiens, KCL-22, 48 h", "value": "> 50", "unit": "µM"}, {"measurement": "IC50", "setting": "[11]; Homo sapiens, KCL-22, read-out: IC50 (μM) ± S.E.M. Photo-induced", "value": "4 ± 0.2", "unit": "µM"}]}
{"compound": "N.N.[Cl][Pt][Cl]", "note": "[Cisplatin, cisplatin, reference compound]", "values": [{"measurement": "concentration at which toxicity starts", "setting": "[5]", "value": "~ 0.2 μM"}]}
{"compound": "C=CC[n+]1ccc(-c2c3nc(c(-c4cc[n+](CC=C)cc4)c4ccc([nH]4)c(-c4cc[n+](CC=C)cc4)c4nc(c(-c5cc[n+](CC=C)cc5)c5ccc2[nH]5)C=C4)C=C3)cc1", "note": "[H2TAll4PyP, 5,10,15,20-tetra(4′-N-allylpyridyl)porphyrin tetrabromide]", "values": [{"measurement": "IC50", "setting": "[12]", "value": 50, "unit": "µM"}, {"measurement": "IC50", "setting": "[13]", "value": "> 1600", "unit": "µM"}]}
{"compound": "C=CC[n+]1ccc(-c2c3nc(c(-c4cc[n+](CC=C)cc4)c4ccc([nH]4)c(-c4ccc(OCCCCCCCCCCCCCCCC)c(OC)c4)c4nc(c(-c5cc[n+](CC=C)cc5)c5ccc2[nH]5)C=C4)C=C3)cc1.[Br-].[Br-].[Br-]", "note": "[H2TriAll4PyMVanC16P, 5-Mono(3′-methoxy-4′-hexadecyloxyphenyl)-10,15,20-tri(4′-N-allylpyridyl) porphine tribromide]", "values": [{"measurement": "lipophilicity, TLC retention factor Rf, compared to tetracationic analog", "setting": "[6]", "value": "gained dramatically in lipophilicity"}, {"measurement": "fold increase in cytotoxicity over tetracationic analog H2TAll4PyP", "setting": "[10]; KCL-22, dark", "value": "more than 60 fold"}, {"measurement": "IC50", "setting": "[10]; KCL-22, dark, 48 h", "value": "25 ± 2", "unit": "µM"}, {"measurement": "fold by which IC50 upon illumination is lower than IC50 under the dark", "setting": "[11]; KCL-22", "value": "more than 35 fold"}, {"measurement": "fold more phototoxic than Chlorin e6", "setting": "[11]; KCL-22, illumination", "value": 5, "unit": "fold"}]}
{"compound": "O=[N+]([O-])[O-].[Ag+]", "note": "[Silver nitrate]", "values": [{"measurement": "toxicity on KCL-22 cell line", "setting": "[3]; at up to 20 μM concentration, data not shown", "value": "no toxicity"}]}
